Measured values taken from ChEMBL document CHEMBL1141109, “Synthesis of an estrogen receptor beta-selective radioligand: 5-[18F]fluoro-(2R,3S)-2,3-bis(4-hydroxyphenyl)pentanenitrile and comparison of in vivo distribution with 16alpha-[18F]fluoro-17beta-estradiol” (J Med Chem, 2005).

What was measured:
[1] = Biodistribution of [18F]FEDPN in alpha estrogen receptor knock out mouse uterus after 30 min; (n=3); format: ADME, organism-based; conditions: in vivo, 0.5 h
How it was run: (§1)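 αERKO and βERKO mice, staged by daily vaginal smears and kept on estrogen-free chow, were studied in a nonestrous stage. Each mouse received 11 μCi of tracer in 130 μL of 10% ethanol/saline. Mice were killed at 30 min, 1 h or 2 h (n = 3 each). Organs were removed, blotted, weighed and gamma-counted against an injectate standard. Uptake is given as %ID/g ± SD.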

[2] = Biodistribution of [18F]FEDPN in alpha estrogen receptor knock out mouse thymus after 1 h; (n=3); format: ADME, organism-based; conditions: in vivo; how it was run: as §1
[3] = Biodistribution of [18F]FEDPN in beta estrogen receptor knock out mouse brain after 2 h; (n=3); format: ADME, organism-based; conditions: in vivo; how it was run: as §1
[4] = Biodistribution of [18F]FEDPN in rat bone after 30 min when given in tail vein; (n=5); format: ADME, organism-based, Bone element; conditions: in vivo, iv, 0.5 h
How it was run: (§2)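 Immature female Sprague–Dawley rats (<25 days old) under isoflurane/O2 got 20 µCi tracer in 150 µL 20% ethanol/saline by tail vein. […] Rats were killed at 30 min, 1 h or 2 h. Organs were blotted, weighed and gamma-counted against an injectate standard. Data are %ID/g ± SD, five rats per point.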

[5] = Biodistribution of [18F]FEDPN in alpha estrogen receptor knock out mouse heart after 30 min; (n=3); format: ADME, organism-based; conditions: in vivo, 0.5 h
How it was run: (§3)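 ERKO female mice (αERKO or βERKO), rested 48 h after shipping, placed on estrogen-free chow, and staged by daily vaginal smears. Injected in a nonestrous stage with 11 µCi [18F]FEDPN in 130 µL of 10% ethanol/saline. Killed at 30 min, 1 h or 2 h. Organs counted and reported as %ID/g ± SD, three animals per point.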

[6] = Biodistribution of [18F]FEDPN in rat muscle after 30 min when given in tail vein; (n=5); format: ADME, organism-based, Muscle tissue; conditions: in vivo, iv, 0.5 h; how it was run: as §2
[7] = Biodistribution of [18F]-FEDPN in rat muscle after 1 hr block when given in tail vein; (n=5); format: ADME, organism-based, Muscle tissue; conditions: in vivo, iv
How it was run: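 Immature female Sprague–Dawley rats (<25 days old) anesthetized with isoflurane/O2. Given 20 µCi tracer by tail vein in 150 µL of 20% ethanol/saline. […] Killed at 30 min, 1 h or 2 h. Blood and organs blotted, weighed and gamma-counted against a standard dilution of the injectate. Reported as %ID/g ± SD, n=5.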

[8] = Biodistribution of [18F]FEDPN in rat heart after 30 min when given in tail vein; (n=5); format: ADME, organism-based; conditions: in vivo, iv, 0.5 h; how it was run: as §2
[9] = Biodistribution of [18F]FEDPN in beta estrogen receptor knock out mouse liver after 1 h; (n=3); format: ADME, organism-based; conditions: in vivo; how it was run: as §1
[10] = Biodistribution of [18F]FEDPN in alpha estrogen receptor knock out mouse kidney after 30 min; (n=3); format: ADME, organism-based; conditions: in vivo, 0.5 h; how it was run: as §3
[11] = Biodistribution of [18F]FEDPN in beta estrogen receptor knock out mouse spleen after 30 min; (n=3); format: ADME, organism-based; conditions: in vivo, 0.5 h; how it was run: as §1
[12] = target: Estrogen receptor (Mus musculus) (UniProt O08537+P19785); assay: Ratio of [18F]FEDPN uptake in uterus of ERbeta KO-mouse (diestrus) and ERalpha KO-mouse (nonestrus) after 2 hr
[13] = Biodistribution of [18F]FEDPN in rat lung after 2 h when given in tail vein; (n=5); format: ADME, organism-based; conditions: in vivo, iv; how it was run: as §2
[14] = Biodistribution of [18F]FEDPN in alpha estrogen receptor knock out mouse kidney after 1 h; (n=3); format: ADME, organism-based; conditions: in vivo; how it was run: as §3
[15] = Biodistribution of [18F]-FEDPN in alpha estrogen receptor knock out mouse spleen after 1 h; (n=3); format: ADME, organism-based; conditions: in vivo; how it was run: as §3
[16] = Biodistribution of [18F]FES in beta estrogen receptor knock out mouse bone after 1 h; (n=3); format: ADME, organism-based, Bone element; conditions: in vivo
[17] = Biodistribution of [18F]-FES in beta estrogen receptor knock out mouse thymus after 1 h; (n=3); format: ADME, organism-based; conditions: in vivo
How it was run: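 Female βERKO mice in estrus were used because repeated swabbing had induced pseudopregnancy. They were fed estrogen-free chow. Each received 13 µCi [18F]FES in 100 µL 10% ethanol/saline and was sacrificed at 30 min, 1 h or 2 h (n = 3 each). Tissue uptake is given as %ID/g ± SD.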

[18] = Biodistribution of [18F]FES in beta estrogen receptor knock out mouse thymus after 30 min(n=2); mice in nonestrus stage; format: ADME, organism-based; conditions: in vivo, 0.5 h
[19] = Biodistribution of [18F]FES in alpha estrogen receptor knock out mouse ovaries after 30 min; (n=3); format: ADME, organism-based, Female gonad; conditions: in vivo, 0.5 h
[20] = Biodistribution of [18F]FES in alpha estrogen receptor knock out mouse thymus after 2 h; (n=3); format: ADME, organism-based; conditions: in vivo
[21] = Biodistribution of [18F]FES in beta estrogen receptor knock out mouse lung after 30 min(n=2); mice in nonestrus stage; format: ADME, organism-based; conditions: in vivo, 0.5 h
[22] = Biodistribution of [18F]FES in beta estrogen receptor knock out mouse liver after 30 min; (n=3); format: ADME, organism-based; conditions: in vivo, 0.5 h
[23] = Biodistribution of [18F]FES in beta estrogen receptor knock out mouse bone after 2 h; (n=3); format: ADME, organism-based, Bone element; conditions: in vivo
[24] = Biodistribution of [18F]FES in beta estrogen receptor knock out mouse ovaries after 30 min(n=2); mice in nonestrus stage; format: ADME, organism-based, Female gonad; conditions: in vivo, 0.5 h
[25] = Biodistribution of [18F]FES in alpha estrogen receptor knock out mouse fat after 1 h; (n=3); format: ADME, organism-based, Adipose tissue; conditions: in vivo
How it was run: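 Female αERKO mice rested 48 h after shipping and fed estrogen-free chow. Estrous stage was checked by daily vaginal smears, and mice were used in diestrus. Each received 13 µCi [18F]FES in 100 µL 10% ethanol/saline. Animals were sacrificed at 30 min, 1 h or 2 h (n = 3 each). Tissue uptake is reported as %ID/g ± SD.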

[26] = Biodistribution of [18F]-FES in beta estrogen receptor knock out mouse brain after 30 min; (n=3); format: ADME, organism-based; conditions: in vivo, 0.5 h
How it was run: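 βERKO mice rested 48 h after shipping, fed estrogen-free chow and staged by vaginal smears. Repeated swabbing caused pseudopregnancy in some, so this group was studied in estrus. Mice given [18F]FES were sacrificed at 30 min (n = 3). Uptake is reported as %ID/g ± SD.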

[27] = Biodistribution of [18F]FES in beta estrogen receptor knock out mouse kidney after 2 h; (n=3); format: ADME, organism-based; conditions: in vivo
[28] = Biodistribution of [18F]FES in beta estrogen receptor knock out mouse blood after 30 min; (n=3); format: ADME, organism-based; conditions: in vivo, 0.5 h
[29] = Biodistribution of [18F]-FES in alpha estrogen receptor knock out mouse bone after 2 h; (n=3); format: ADME, organism-based, Bone element; conditions: in vivo
How it was run: (§4)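 Female αERKO mice were rested 48 h after shipping and fed estrogen-free chow. They were staged by daily vaginal smears and studied in diestrus. Each received 13 µCi [18F]FES in 100 µL 10% ethanol/saline and was sacrificed at 30 min, 1 h or 2 h (n = 3 per time). Tissue uptake is given as %ID/g ± SD.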

[30] = Biodistribution of [18F]FES in beta estrogen receptor knock out mouse heart after 1 h; (n=3); format: ADME, organism-based; conditions: in vivo
[31] = Biodistribution of [18F]FES in beta estrogen receptor knock out mouse bone after 30 min; (n=3); format: ADME, organism-based, Bone element; conditions: in vivo, 0.5 h
[32] = Biodistribution of [18F]FES in alpha estrogen receptor knock out mouse blood after 30 min; (n=3); format: ADME, organism-based; conditions: in vivo, 0.5 h; how it was run: as §4
[33] = Biodistribution of [18F]FES in beta estrogen receptor knock out mouse heart after 30 min(n=2); mice in nonestrus stage; format: ADME, organism-based; conditions: in vivo, 0.5 h

Estrogen receptor (Mus musculus), sequence (O08537 whole entry, looked up): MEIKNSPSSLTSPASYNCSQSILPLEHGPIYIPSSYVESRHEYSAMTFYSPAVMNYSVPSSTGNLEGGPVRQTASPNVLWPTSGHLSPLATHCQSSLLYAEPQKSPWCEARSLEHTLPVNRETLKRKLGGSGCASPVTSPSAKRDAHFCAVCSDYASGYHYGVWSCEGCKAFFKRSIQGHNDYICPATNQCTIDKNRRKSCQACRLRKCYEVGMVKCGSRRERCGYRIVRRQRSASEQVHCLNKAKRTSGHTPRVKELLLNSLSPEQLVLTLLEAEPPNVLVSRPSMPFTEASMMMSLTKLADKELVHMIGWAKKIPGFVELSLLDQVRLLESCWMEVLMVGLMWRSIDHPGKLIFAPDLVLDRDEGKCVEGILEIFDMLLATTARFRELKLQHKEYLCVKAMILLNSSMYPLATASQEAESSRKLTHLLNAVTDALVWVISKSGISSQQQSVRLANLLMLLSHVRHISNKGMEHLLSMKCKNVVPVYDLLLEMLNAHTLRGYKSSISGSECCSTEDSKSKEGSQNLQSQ
Estrogen receptor (Mus musculus), sequence (P19785 whole entry, looked up): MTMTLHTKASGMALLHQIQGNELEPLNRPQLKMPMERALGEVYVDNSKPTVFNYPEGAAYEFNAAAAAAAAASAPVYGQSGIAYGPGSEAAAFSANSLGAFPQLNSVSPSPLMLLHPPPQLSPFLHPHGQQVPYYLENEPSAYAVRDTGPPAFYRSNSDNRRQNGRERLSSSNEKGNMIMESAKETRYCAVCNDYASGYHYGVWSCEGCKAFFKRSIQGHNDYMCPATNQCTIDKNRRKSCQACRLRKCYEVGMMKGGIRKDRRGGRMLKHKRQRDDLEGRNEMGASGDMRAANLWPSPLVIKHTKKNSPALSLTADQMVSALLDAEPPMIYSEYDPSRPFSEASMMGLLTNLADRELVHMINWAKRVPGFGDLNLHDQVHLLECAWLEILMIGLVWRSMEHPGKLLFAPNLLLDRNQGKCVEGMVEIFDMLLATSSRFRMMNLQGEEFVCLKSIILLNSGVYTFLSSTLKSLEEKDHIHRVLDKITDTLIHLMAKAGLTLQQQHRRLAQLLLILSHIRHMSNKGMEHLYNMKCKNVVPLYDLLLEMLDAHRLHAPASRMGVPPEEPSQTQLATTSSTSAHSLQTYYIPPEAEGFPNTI

With `N#C[C@H](c1ccc(O)cc1)[C@@H](CCF)c1ccc(O)cc1` the Biodistribution [1] was 1.11 %ID/g, the Biodistribution [2] was 0.68 %ID/g and the Biodistribution [3] was 0.3 %ID/g. The Biodistribution [4] was 2.12 %ID/g, the Biodistribution [5] was 1.57 %ID/g and the Biodistribution [6] was 0.57 %ID/g. For the same compound, the Biodistribution [7] was 0.2 %ID/g, the Biodistribution [8] was 0.49 %ID/g and the Biodistribution [9] was 3.79 %ID/g. For the same compound, the Biodistribution [10] was 7.22 %ID/g, the Biodistribution [11] was 0.87 %ID/g and the Ratio [12] was 1.29. The Biodistribution [13] was 0.19 %ID/g, the Biodistribution [14] was 2.97 %ID/g and the Biodistribution [15] was 0.61 %ID/g.

Work on `C[C@]12CC[C@@H]3c4ccc(O)cc4CC[C@H]3[C@@H]1C[C@@H](F)[C@@H]2O` [FLUOROESTRADIOL] yielded a Biodistribution [16] of 1.08 %ID/g, a Biodistribution [17] of 0.92 %ID/g and a Biodistribution [18] of 1.65 %ID/g. The Biodistribution [19] was 2.52 %ID/g, the Biodistribution [20] was 0.1 %ID/g and the Biodistribution [21] was 3.57 %ID/g. For the same compound, the Biodistribution [22] was 9.45 %ID/g, the Biodistribution [23] was 0.53 %ID/g and the Biodistribution [24] was 6.6 %ID/g. For the same compound, the Biodistribution [25] was 0.14 %ID/g, the Biodistribution [26] was 0.71 %ID/g and the Biodistribution [27] was 1.05 %ID/g. For the same compound, the Biodistribution [28] was 0.67 %ID/g, the Biodistribution [29] was 0.23 %ID/g and the Biodistribution [30] was 0.46 %ID/g. For the same compound, the Biodistribution [31] was 1.28 %ID/g, the Biodistribution [32] was 0.65 %ID/g and the Biodistribution [33] was 0.95 %ID/g.
